Tests used:
Type in all cases: functional
SF-268 [1] = assay: Growth inhibition of human SF268 cells assessed as cell growth at 100 uM after 48 hrs by sulforhodamine B assay relative to control; settings: SF-268, 48 h, read-out: Activity
Procedure, shortened: (§1)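 One-dose pre-test on MCF7, NCI-H460 and SF-268. Cells were inoculated and pre-incubated on a microtiter plate, then given a single 10^-4 M dose and incubated 48 h. Growth was read spectrophotometrically and expressed as percent of untreated control cells; negative values indicate cell kill.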

NCI-H460 = assay: Growth inhibition of human NCI-H460 cells assessed as cell growth at 100 uM after 48 hrs by sulforhodamine B assay relative to control; settings: NCI-H460, 48 h, read-out: Activity; procedure, shortened: as §1
MCF7 [2] = assay: Growth inhibition of human MCF7 cells assessed as cell growth at 100 uM after 48 hrs by sulforhodamine B assay relative to control; settings: MCF7, 48 h, read-out: Activity; procedure, shortened: as §1
[3] = Growth inhibition of human ovarian cancer cell after 48 hrs by sulforhodamine B assay; settings: Cancer cell lines
Procedure, shortened: (§2)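 Subpanel median growth inhibitory concentration: the average sensitivity of each tumor-type subpanel of the NCI 60-cell-line panel, derived from per-cell-line GI50 values. GI50 values came from a five log dose range and are expressed as log molar concentration for 50% net growth inhibition.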

SN12C = assay: Growth inhibition of human SN12C cells after 48 hrs by sulforhodamine B assay
Procedure, shortened: (§3)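 NCI 60-cell-line main screen across nine tumor types, with five log dose range per compound. GI50 is the molar concentration giving half growth inhibition, reported as the log of the molar concentration that inhibits 50% net cell growth.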

SF-539 = assay: Growth inhibition of human SF539 cells after 48 hrs by sulforhodamine B assay; settings: SF-539, 48 h
Procedure, shortened: (§4)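 NCI 60-cell-line main test over a five-log dose range. GI50 is the molar concentration giving half-growth inhibition, reported as log molar. Subpanel values are median GI50 across that subpanel's lines. Where 50% inhibition was not reached within the tested interval, the highest tested concentration was used.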

A498 = assay: Growth inhibition of human A498 cells after 48 hrs by sulforhodamine B assay; settings: A498, 48 h; procedure, shortened: as §4
[4] = Growth inhibition of human leukemia cell after 48 hrs by sulforhodamine B assay; procedure, shortened: as §2
[5] = Growth inhibition of human CNS cancer cell after 48 hrs by sulforhodamine B assay; settings: Cancer cell lines; procedure, shortened: as §4
[6] = Growth inhibition of human renal cancer cell after 48 hrs by sulforhodamine B assay; settings: Cancer cell lines; procedure, shortened: as §2
[7] = Growth inhibition of human melanoma cell after 48 hrs by sulforhodamine B assay; procedure, shortened: as §2
[8] = Growth inhibition of human prostate cancer cell after 48 hrs by sulforhodamine B assay; settings: Cancer cell lines; procedure, shortened: as §2
COLO 205 = assay: Growth inhibition of human COLO205 cells after 48 hrs by sulforhodamine B assay; settings: COLO 205, 48 h; procedure, shortened: as §4
NCI/ADR-RES = assay: Growth inhibition of human NCI/ADR-RES cells after 48 hrs by sulforhodamine B assay; procedure, shortened: as §4
[9] = Growth inhibition of human colon cancer cell after 48 hrs by sulforhodamine B assay; settings: Cancer cell lines; procedure, shortened: as §2
SF-268 [10] = assay: Growth inhibition of human SF268 cells after 48 hrs by sulforhodamine B assay; settings: SF-268, 48 h; procedure, shortened: as §4
[11] = Growth inhibition of human non-small lung cancer cell after 48 hrs by sulforhodamine B assay; settings: Cancer cell lines; procedure, shortened: as §2
[12] = Growth inhibition of human breast cancer cell after 48 hrs by sulforhodamine B assay; settings: Cancer cell lines; procedure, shortened: as §2
MCF7 [13] = assay: Growth inhibition of human MCF7 cells after 48 hrs by sulforhodamine B assay; settings: MCF7, 48 h; procedure, shortened: as §4
SNB-75 = assay: Growth inhibition of human SNB75 cells after 48 hrs by sulforhodamine B assay; settings: SNB-75, 48 h; procedure, shortened: as §3
HOP-62 = assay: Growth inhibition of human HOP62 cells after 48 hrs by sulforhodamine B assay; settings: HOP-62, 48 h; procedure, shortened: as §4
OVCAR-3 = assay: Growth inhibition of human OVCAR-3 cells after 48 hrs by sulforhodamine B assay; settings: OVCAR-3, 48 h; procedure, shortened: as §4
MDA-MB-435 = assay: Growth inhibition of human MDA-MB-435 cells after 48 hrs by sulforhodamine B assay; settings: MDA-MB-435, 48 h; procedure, shortened: as §4
SK-MEL-2 = assay: Growth inhibition of human SK-MEL-2 cells after 48 hrs by sulforhodamine B assay; settings: SK-MEL-2, 48 h; procedure, shortened: as §4
UACC-257 = assay: Growth inhibition of human UACC257 cells after 48 hrs by sulforhodamine B assay; settings: UACC-257, 48 h; procedure, shortened: as §3
NCI-H226 = assay: Growth inhibition of human NCI-H226 cells after 48 hrs by sulforhodamine B assay; settings: NCI-H226, 48 h; procedure, shortened: as §4
A549 = assay: Growth inhibition of human A549 cells after 48 hrs by sulforhodamine B assay; settings: A549, 48 h; procedure, shortened: as §4
786-0 = assay: Growth inhibition of human 786-0 cells after 48 hrs by sulforhodamine B assay; settings: 786-0, 48 h; procedure, shortened: as §4
BT-549 = assay: Growth inhibition of human BT549 cells after 48 hrs by sulforhodamine B assay; settings: BT-549, 48 h; procedure, shortened: as §4
HCT-15 = assay: Growth inhibition of human HCT15 cells after 48 hrs by sulforhodamine B assay; settings: HCT-15, 48 h; procedure, shortened: as §4
UACC-62 = assay: Growth inhibition of human UACC62 cells after 48 hrs by sulforhodamine B assay; settings: UACC-62, 48 h; procedure, shortened: as §3

CC(NC(=O)Nn1cnnc1)(C(F)(F)F)C(F)(F)F
growth at 100 µM (SF-268 [1]): 105%
growth at 100 µM (NCI-H460): 94%
growth at 100 µM (MCF7 [2]): 81%

O=c1[nH]cc(F)c(=O)[nH]1 [FLUOROURACIL]
GI50 [3]: 1.82 µM
GI50 (SN12C): 0.501 µM
GI50 (SF-539): 0.0631 µM
GI50 (A498): 0.398 µM
GI50 [4]: 0.562 µM
GI50 [5]: 1.35 µM
GI50 [6]: 0.575 µM
GI50 [7]: 0.933 µM
GI50 [8]: 0.912 µM
GI50 (COLO 205): 0.158 µM
GI50 (NCI/ADR-RES): 0.316 µM
GI50 [9]: 0.186 µM
GI50 (SF-268 [10]): 1.58 µM
GI50 [11]: 2 µM
GI50 [12]: 1.38 µM
GI50 (MCF7 [13]): 0.0794 µM
GI50 (SNB-75): 79.4 µM
GI50 (HOP-62): 0.398 µM
GI50 (OVCAR-3): 0.0158 µM

CC(NC(=O)Nc1c(Cl)cc(Cl)cc1Cl)(C(F)(F)F)C(F)(F)F
growth at 100 µM (SF-268 [1]): 96%
growth at 100 µM (NCI-H460): 103%
growth at 100 µM (MCF7 [2]): 89%

CC(NC(=O)Nc1nnc[nH]1)(C(F)(F)F)C(F)(F)F
growth at 100 µM (SF-268 [1]): 111%
growth at 100 µM (NCI-H460): 111%
growth at 100 µM (MCF7 [2]): 98%

CCC(NC(=O)Nc1nc2ccccc2s1)(C(F)(F)F)C(F)(F)F
GI50 [3]: 17.8 µM
GI50 (MDA-MB-435): 20 µM
GI50 [4]: 22.9 µM
GI50 [5]: 11.7 µM
GI50 [6]: 15.1 µM
GI50 (SK-MEL-2): 15.8 µM
GI50 [7]: 17.4 µM
GI50 [8]: 18.2 µM
GI50 [9]: 18.6 µM
GI50 (UACC-257): 20 µM
GI50 [11]: 18.6 µM
GI50 [12]: 18.2 µM
GI50 (MCF7 [13]): 15.8 µM
GI50 (NCI-H226): 15.8 µM
GI50 (A549): 15.8 µM
GI50 (786-0): 20 µM

CCC(NC(=O)Nc1c(Cl)cccc1Cl)(C(F)(F)F)C(F)(F)F
growth at 100 µM (SF-268 [1]): 101%
growth at 100 µM (NCI-H460): 79%
growth at 100 µM (MCF7 [2]): 75%

CCC(NC(=O)Nn1cnnc1)(C(F)(F)F)C(F)(F)F
growth at 100 µM (SF-268 [1]): 105%
growth at 100 µM (NCI-H460): 94%
growth at 100 µM (MCF7 [2]): 84%

CC(NC(=O)Nc1c(Cl)cccc1Cl)(C(F)(F)F)C(F)(F)F
growth at 100 µM (SF-268 [1]): 84%
growth at 100 µM (NCI-H460): 85%
growth at 100 µM (MCF7 [2]): 82%

CCC(NC(=O)Nc1nnc[nH]1)(C(F)(F)F)C(F)(F)F
growth at 100 µM (SF-268 [1]): 102%
growth at 100 µM (NCI-H460): 86%
growth at 100 µM (MCF7 [2]): 102%

CC(NC(=O)Nc1nc2ccccc2s1)(C(F)(F)F)C(F)(F)F
GI50 [3]: 39.8 µM
GI50 (BT-549): > 100 µM
GI50 (A498): 100 µM
GI50 [4]: 21.9 µM
GI50 (HCT-15): > 100 µM
GI50 [5]: 25.7 µM
GI50 [6]: 28.2 µM
GI50 [7]: 42.7 µM
GI50 [8]: 56.2 µM
GI50 (NCI/ADR-RES): > 100 µM
GI50 [9]: 42.7 µM
GI50 [11]: 33.9 µM
GI50 [12]: 50.1 µM
GI50 (UACC-62): > 100 µM
GI50 (HOP-62): 31.6 µM

CCC(NC(=O)Nc1c(Cl)cc(Cl)cc1Cl)(C(F)(F)F)C(F)(F)F
growth at 100 µM (SF-268 [1]): 98%
growth at 100 µM (NCI-H460): 81%
growth at 100 µM (MCF7 [2]): 88%

— ChEMBL document CHEMBL1287654, “Anticancer activity of N-bis(trifluoromethyl)alkyl-N'-(polychlorophenyl) and N'-(1,2,4-triazolyl) ureas” (2010)
